Entries after “also recorded” stand apart in the source; their conditions may differ. Residues, ends and D or L forms follow the SMILES beside them.
What was measured:
rat thoracic aorta = molecular target: T1, rat thoracic aorta (Rattus norvegicus, UniProt P49684); details: comparison of U-II, P5U and UPG84
T1 sequence (P49684 1-386): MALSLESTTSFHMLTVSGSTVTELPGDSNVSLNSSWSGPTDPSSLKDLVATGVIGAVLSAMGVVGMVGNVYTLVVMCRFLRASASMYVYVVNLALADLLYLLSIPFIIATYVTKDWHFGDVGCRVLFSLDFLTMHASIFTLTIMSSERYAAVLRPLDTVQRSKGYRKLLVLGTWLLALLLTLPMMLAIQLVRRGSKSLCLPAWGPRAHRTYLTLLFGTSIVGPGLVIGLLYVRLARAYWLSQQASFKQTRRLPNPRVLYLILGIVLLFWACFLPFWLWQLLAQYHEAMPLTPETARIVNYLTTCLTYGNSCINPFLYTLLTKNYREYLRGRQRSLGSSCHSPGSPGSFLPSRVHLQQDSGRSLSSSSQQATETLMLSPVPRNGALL
Method in brief: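 Thoracic aorta from male Wistar rats (200–250 g) killed under anaesthesia was cut helically into two parallel strips and the endothelium rubbed off. Strips were held in bicarbonate salt solution at 37°C gassed with 95% O2/5% CO2, 5 mN load, isotonic recording. After 60 min equilibration they were checked with noradrenaline 1 μmol l−1 and re-equilibrated 60 min. Cumulative concentration-response curves were fitted by sigmoidal regression; EC50 expressed as pD2 (−log EC50).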

[1] = system: intracavernous pressure in anesthetized rats; experiment: Monitoring of intracavernous pressure; type: in vivo, male Wistar rats; details: for ICP effect compared with U-II and/or P5U (in words): comparison between the peptides; for effect on ICP / penile erection (in words): lowest dose
Method in brief: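 Male Wistar rats (200–250 g) under i.p. urethane (1 g kg−1); carotid catheter records systemic pressure; 26-gauge needle through right crus into the cavernosal space records ICP; injections via the other crus. Test compound given at 0.03, 0.1, 0.3 and 1 nmol in 50 μl saline, next dose ≥5 min after return to baseline; ACh 5 nmol ends each run. Read-outs are ΔICP (mmHg) and AUC (mmHg × s); mean ± s.e.m., 5–7 experiments; ANOVA with Bonferroni post-test.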

vascular smooth muscle = details: cited from earlier work
[2] = system: intracavernous pressure in rats; details: intracavernous administration in rats; cited from earlier work
[3] = system: human corpus cavernosum strips; details: cited from earlier work

| Structure (SMILES) | agonist activity / potency (in words) (rat thoracic aorta) | increase in ICP, area under the curve ([1]; 0.1 nmol intracavernous, 50 μl saline, urethane anesthesia, mean ± s.e.m., n = 7) [mmHg × s] | ICP effect compared with U-II 0.3 nmol (in words) ([1]; 0.1 nmol intracavernous, compared with U-II at 0.3 nmol per rat) | ICP effect compared with U-II and/or P5U (in words) ([1]; 0.03–1 nmol intracavernous) | delta of increase in ICP (in words) ([1]; 0.03–1 nmol intracavernous, delta in mmHg) | effect on ICP (in words) ([1]; doses of 0.1, 0.3 and 1 nmol intracavernous) | effect on ICP / penile erection (in words) ([1]; 0.03 nmol intracavernous) | vasoconstrictor potency (in words) (vascular smooth muscle) | ICP increase (in words) [2] | relaxation of human corpus cavernosum (in words) [3] | ICP effect (in words) ([1]; 0.1 nmol intracavernous) | ICP effect compared with P5U 1 nmol (in words) ([1]; 0.03 nmol intracavernous, compared with P5U at 1 nmol) | ICP effect compared with highest dose of U-II, 1 nmol (in words) ([1]; 0.03 nmol intracavernous, compared with U-II at 1 nmol) |
| --- | --- | --- | --- | --- | --- | --- | --- | --- | --- | --- | --- | --- | --- |
| CC(C)[C@H](NC(=O)[C@@H]1CSSC(C)(C)[C@H](NC(=O)[C@@H](N)CC(=O)O)C(=O)N[C@@H](Cc2ccccc2)C(=O)N[C@@H](Cc2c[nH]c3ccccc23)C(=O)N[C@@H](CCCCN)C(=O)N[C@@H](Cc2ccc(O)cc2)C(=O)N1)C(=O)O [P5U, H-Asp-c[Pen-Phe-Trp-Lys-Tyr-Cys]-Val-OH] (HELM PEPTIDE1{D.[Pen].F.W.K.Y.C.V}$PEPTIDE1,PEPTIDE1,2:R3-7:R3$$$V2.0) | higher activity (pD2) when compared to the endogenous ligand U-II | 73.95 ± 7.312 | comparable to the effect elicited by U-II at a dose of 0.3 nmol; also recorded: not statistically different from the effect elicited by U-II at a dose of 0.3 nmol per rat | elicited a significant increase in ICP as compared to U-II | displays the same profile of the area under the curve | significantly raises ICP | did not affect the ICP |  |  |  |  |  |  |
| CC(C)[C@H](NC(=O)[C@@H]1CSSC[C@H](NC(=O)[C@H](CC(=O)O)NC(=O)[C@@H]2CCCN2C(=O)[C@@H](NC(=O)[C@@H](N)CCC(=O)O)[C@@H](C)O)C(=O)N[C@@H](Cc2ccccc2)C(=O)N[C@@H](Cc2c[nH]c3ccccc23)C(=O)N[C@@H](CCCCN)C(=O)N[C@@H](Cc2ccc(O)cc2)C(=O)N1)C(=O)O [U-II, H-Glu-Thr-Pro-Asp-c[Cys-Phe-Trp-Lys-Tyr-Cys]-Val-OH] |  |  |  |  |  |  |  | most potent vasoconstrictor compound identified | dose-dependent increase in intracavernous pressure (ICP) | relaxes human corpus cavernosum strips in endothelium-and NO-dependent manner | already detectable |  |  |
| CC(C)[C@H](NC(=O)[C@@H]1CSSC(C)(C)[C@H](NC(=O)[C@@H](N)CC(=O)O)C(=O)N[C@@H](Cc2ccccc2)C(=O)N[C@H](Cc2c[nH]c3ccccc23)C(=O)N[C@@H](CCCN)C(=O)N[C@@H](Cc2ccc(N)cc2)C(=O)N1)C(=O)O [UPG84, H-Asp-c[Pen-Phe-DTrp-Orn-(pNH2) Phe-Cys]-Val-OH] (HELM PEPTIDE1{D.[Pen].F.[dW].[Orn].[Nc1ccc(C[C@H](N[*:1])C(=O)[*:2])cc1].C.V}$PEPTIDE1,PEPTIDE1,2:R3-7:R3$$$V2.0) | showed the highest activity compared with the endogenous ligand, U-II, or P5U; also recorded: more potent than U-II or P5U |  |  | caused a significant increase in ICP compared to the endogenous ligand, U-II, and to P5U; also recorded: even more effective than P5U |  |  | induced a prominent penile erection in rat; also recorded: elicited a marked increase in ICP, expressed as area, compared with vehicle |  |  |  |  | comparable to the penile erection induced by P5U at the dose of 1 nmol | showed an effect similar to the highest dose of U-II (1 nmol); also recorded: comparable profile to that elicited by the highest dose of U-II (1 nmol); also recorded: comparable to the highest tested dose of U-II (1 nmol) |

From publication PMC4291883 (Asian Journal of Andrology, 2014)
